Measurements: ChEMBL document CHEMBL2401676, “Synthesis and biological evaluation of pyrrolidine derivatives as novel and potent sodium channel blockers for the treatment of ischemic stroke” (Bioorg Med Chem Lett, 2013)

Experiments:
hERG (KCNH2) = hERG (KCNH2) (Homo sapiens, UniProt Q12809); assay: Inhibition of human ERG channel expressed in HEK293 cells at 1 uM by voltage patch clamp technique; type: cell-based; conditions: HEK293 cells that express hERG
[1] = Inhibition of sodium channel in Wistar rat cerebrocortical synaptosomes assessed as inhibition of veratridine-induced depolarization using rhodamine-6G by spectrofluorometry; type: subcellular, Brain
[2] = Neuroprotective activity in guinea pig papillary muscles assessed as action potential duration at 90% repolarization at 10 uM after 30 mins relative to control; type: functional, Cavia porcellus, Muscle tissue
In short: (§1)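 Intracellular action potentials were evoked by 1 ms pulses at 1.5–3 times the voltage threshold, with all solutions held at 36 °C. APD90 was recorded before and 30 min after compound exposure and expressed against the pre-treatment value.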

[3] = Neuroprotective activity in guinea pig papillary muscles assessed as action potential duration at 90% repolarization at 3 uM after 30 mins relative to control; type: functional, Cavia porcellus, Muscle tissue; in short: as §1
[4] = Neuroprotective activity in guinea pig papillary muscles assessed as action potential duration at 90% repolarization at 30 uM after 30 mins relative to control; type: functional, Cavia porcellus, Muscle tissue; in short: as §1
[5] = Neuroprotective activity in guinea pig papillary muscles assessed as action potential duration at 90% repolarization at 100 uM after 30 mins relative to control; type: functional, Cavia porcellus, Muscle tissue
In short: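 Action potentials were evoked by 1 ms stimuli at 1.5–3 times threshold voltage, with all solutions kept at 36 °C. APD90 was recorded before compound exposure and again 30 min after.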

Rattus norvegicus [6] = assay: Neuroprotective activity in Wistar rat transient MCAO model assessed as reduction in cerebral infarction size at 8.2 mg/kg, sc (reference value: 379.8 +/- 43.8 mm'3); type: functional; conditions: route subcutaneous
In short: (§2)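 Female Wistar rats, 8 weeks old, underwent 90 min transient MCAO followed by reperfusion. Drug was given sc 30 min after occlusion at 0.8, 2.5 or 8.2 mg/kg, and controls received an equal volume of saline. At 24 h the brain was cut into 7 slices and TTC-stained. Infarct area per slice was measured by image analysis and summed to infarct volume; n = 5–6, mean ± SEM, Student's t-test.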

Rattus norvegicus [7] = assay: Neuroprotective activity in Wistar rat transient middle cerebral artery occlusion model at 8.2 mg/kg, sc administered 30 mins after occlusion; type: functional; conditions: route subcutaneous; in short: as §2
Rattus norvegicus [8] = assay: Neuroprotective activity in Wistar rat transient middle cerebral artery occlusion model at 0.8 mg/kg, sc administered 30 mins after occlusion; type: functional; conditions: route subcutaneous; in short: as §2
Rattus norvegicus [9] = assay: Neuroprotective activity in Wistar rat transient middle cerebral artery occlusion model at 2.5 mg/kg, sc administered 30 mins after occlusion; type: functional; conditions: route subcutaneous; in short: as §2
Rattus norvegicus [10] = assay: Neuroprotective activity in sc dosed Wistar rat transient middle cerebral artery occlusion model administered 30 mins after occlusion; type: functional, organism-based; in short: as §2

Sequence of hERG (KCNH2) (Q12809 whole entry): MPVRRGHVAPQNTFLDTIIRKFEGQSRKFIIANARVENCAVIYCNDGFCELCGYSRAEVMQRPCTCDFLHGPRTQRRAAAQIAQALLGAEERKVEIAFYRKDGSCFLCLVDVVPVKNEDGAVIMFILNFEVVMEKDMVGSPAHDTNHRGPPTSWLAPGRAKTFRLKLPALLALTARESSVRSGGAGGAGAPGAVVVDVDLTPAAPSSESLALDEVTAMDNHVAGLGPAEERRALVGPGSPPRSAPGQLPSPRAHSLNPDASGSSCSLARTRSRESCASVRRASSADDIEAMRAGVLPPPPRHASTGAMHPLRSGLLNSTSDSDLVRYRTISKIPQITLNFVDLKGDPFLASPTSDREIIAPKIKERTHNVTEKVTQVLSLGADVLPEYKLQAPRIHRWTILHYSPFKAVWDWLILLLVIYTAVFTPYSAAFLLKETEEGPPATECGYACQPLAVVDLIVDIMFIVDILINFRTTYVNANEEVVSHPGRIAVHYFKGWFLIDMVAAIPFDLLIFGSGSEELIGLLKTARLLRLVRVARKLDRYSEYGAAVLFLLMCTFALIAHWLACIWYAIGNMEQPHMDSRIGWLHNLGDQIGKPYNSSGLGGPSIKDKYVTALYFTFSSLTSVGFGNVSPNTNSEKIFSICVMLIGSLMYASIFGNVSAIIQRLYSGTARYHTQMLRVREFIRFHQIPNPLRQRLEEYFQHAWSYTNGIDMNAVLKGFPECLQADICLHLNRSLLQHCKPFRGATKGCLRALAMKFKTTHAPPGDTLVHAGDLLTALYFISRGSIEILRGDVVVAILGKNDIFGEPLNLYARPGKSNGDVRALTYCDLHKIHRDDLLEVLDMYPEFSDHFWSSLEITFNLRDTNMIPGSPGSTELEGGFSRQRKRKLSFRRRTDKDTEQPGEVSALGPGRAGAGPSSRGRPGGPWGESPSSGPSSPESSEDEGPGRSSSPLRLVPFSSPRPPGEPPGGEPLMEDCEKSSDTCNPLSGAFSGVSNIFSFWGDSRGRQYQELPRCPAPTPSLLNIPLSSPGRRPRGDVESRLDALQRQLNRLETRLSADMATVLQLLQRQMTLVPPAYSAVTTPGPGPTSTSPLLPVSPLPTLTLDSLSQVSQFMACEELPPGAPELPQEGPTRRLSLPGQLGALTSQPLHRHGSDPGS

| Compound | inhibition at 1 µM (hERG (KCNH2)) [%] | IC50 [1] [nM] | also measured |
| --- | --- | --- | --- |
| Cc1nc(OCCCCCN2CCCCC2)cc(-c2ccc(F)cc2)n1 | 60 |  |  |
| Cc1cc(OC[C@@H](O)CN2CCN(c3ccc(Cc4ccc(F)cc4)cc3)CC2)c(C)c(C)c1N | 78 |  |  |
| c1ccc(CN2C[C@H](NC3CCCCC3)[C@@H](c3ccccc3)C2)cc1 |  | 570 |  |
| c1ccc(CN2C[C@@H](NC3CCCCC3)[C@H](c3ccccc3)C2)cc1 |  | 540 |  |
| C[C@@H](CN1CC[C@@]2(C)c3cccc(O)c3C[C@@H]1C2(C)C)OCc1ccccc1.Cl | 69 |  | Activity [2]: 89.1%; Activity [3]: 96.6%; Activity [4]: 72.9% |
| OC(COc1ccc2c(c1)CCC2)CN1CCC(c2nc3ccccc3[nH]2)CC1 (configuration not stated) | 99 |  |  |
| c1ccc(CN2C[C@H](NC3CCCCC3)[C@H](c3ccccc3)C2)cc1 | 28 | 560 |  |
| O=C(N[C@@H]1CN(Cc2ccccc2)C[C@H]1c1ccccc1)c1ccccc1 (racemic) | 45 | 1900 |  |
| c1ccc(CN[C@@H]2CN(Cc3ccccc3)C[C@H]2c2ccccc2)cc1 (racemic) | 57 | 640 |  |
| O=C(N[C@@H]1CN(Cc2ccccc2)C[C@H]1c1ccccc1)C1CCCCC1 (racemic) | 31 | 480 |  |
| c1ccc(CN2C[C@@H](NCC3CCCCC3)[C@H](c3ccccc3)C2)cc1 (racemic) | 60 | 320 |  |
| c1ccc(CN2C[C@@H](Nc3ccccc3)[C@H](c3ccccc3)C2)cc1 (racemic) | 43 | 480 |  |
| O=C(N[C@@H]1CN(Cc2ccccc2)C[C@H]1C1CCCCC1)C1CCCCC1 (racemic) | 45 | 740 |  |
| c1ccc(CN[C@@H]2CN(Cc3ccccc3)C[C@H]2C2CCCCC2)cc1 (racemic) | 79 | 900 |  |
| c1ccc(CN2C[C@@H](NC3CCCCC3)[C@H](C3CCCCC3)C2)cc1 (racemic) | 35 | 740 |  |
| Cl.Cl.c1ccc(CN2C[C@@H](NC3CCCCC3)[C@H](c3ccccc3)C2)cc1 (racemic) | 8.4 | 510 | Activity [5]: 90.8%; Activity (Rattus norvegicus [6]): 166.7 mm3; Activity [2]: 95.3%; Activity (Rattus norvegicus [7]): 56%; Activity (Rattus norvegicus [8]): 27%; Activity (Rattus norvegicus [9]): 37%; Activity [4]: 92.3% |
| c1ccc(CN2C[C@@H](NCC3CCCCC3)[C@H](C3CCCCC3)C2)cc1 (racemic) | 60 | 560 |  |
| c1ccc([C@@H]2CN(C3CCCCC3)C[C@H]2NC2CCCCC2)cc1 (racemic) |  | 3350 |  |
| c1ccc([C@@H]2CN(CC3CCCCC3)C[C@H]2NC2CCCCC2)cc1 (racemic) | 45 | 380 |  |
| c1ccc(CN2C[C@@H](NC3CCCCC3)[C@H](c3ccccc3)C2)cc1 (racemic) |  |  | Activity (Rattus norvegicus [10]): Dose-dependent effect |
